# In ChEMBL document CHEMBL2385031, “Design, synthesis, and initial evaluation of a high affinity positron emission tomography probe for imaging matrix metalloproteinases 2 and 9” (J Med Chem, 2013):
# What was measured:
# [1] = biological target: 72 kDa type IV collagenase (Homo sapiens, UniProt P08253); experiment: Inhibition of human full length MMP2 using Mca-Pro-Leu-Gly-Leu-Dpa(Dnp)-Ala-Arg-NH2 as substrate measured up to 120 mins by fluorescence assay
# Method in brief: (§1)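 Recombinant full-length human enzyme activated with APMA, used at 0.1 nM final in 50 mM Tris/HCl pH 7.5, 10 mM CaCl2, 150 mM NaCl, 0.05% Brij-35. Inhibitor added from DMSO (e.g., 1 nM to 30 μM). Activity read as initial slope of fluorescence rise from cleavage of an internally quenched fluorogenic substrate; IC50 derived.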
# [2] = biological target: T1, Interstitial collagenase (Homo sapiens, UniProt P03956); experiment: Inhibition of MMP1 (unknown origin)
# T1 sequence (P03956 whole entry): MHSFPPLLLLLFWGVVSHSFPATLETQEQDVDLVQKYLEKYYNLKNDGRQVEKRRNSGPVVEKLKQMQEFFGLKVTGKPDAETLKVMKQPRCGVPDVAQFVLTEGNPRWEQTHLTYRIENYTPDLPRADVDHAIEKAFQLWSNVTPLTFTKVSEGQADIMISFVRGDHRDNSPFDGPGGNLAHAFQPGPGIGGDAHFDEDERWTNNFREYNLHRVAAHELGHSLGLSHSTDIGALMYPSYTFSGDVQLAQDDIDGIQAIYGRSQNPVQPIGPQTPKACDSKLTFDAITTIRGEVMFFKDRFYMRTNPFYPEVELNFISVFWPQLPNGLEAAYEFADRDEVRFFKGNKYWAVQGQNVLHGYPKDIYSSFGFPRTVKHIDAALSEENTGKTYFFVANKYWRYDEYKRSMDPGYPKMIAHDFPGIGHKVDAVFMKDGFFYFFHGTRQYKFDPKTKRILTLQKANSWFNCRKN
# [3] = biological target: Matrix metalloproteinase-9 (Homo sapiens, UniProt P14780); experiment: Inhibition of human full length MMP9 using Mca-Pro-Leu-Gly-Leu-Dpa(Dnp)-Ala-Arg-NH2 as substrate measured up to 120 mins by fluorescence assay; method in brief: as §1
# Chain of Matrix metalloproteinase-9 (P14780 whole entry): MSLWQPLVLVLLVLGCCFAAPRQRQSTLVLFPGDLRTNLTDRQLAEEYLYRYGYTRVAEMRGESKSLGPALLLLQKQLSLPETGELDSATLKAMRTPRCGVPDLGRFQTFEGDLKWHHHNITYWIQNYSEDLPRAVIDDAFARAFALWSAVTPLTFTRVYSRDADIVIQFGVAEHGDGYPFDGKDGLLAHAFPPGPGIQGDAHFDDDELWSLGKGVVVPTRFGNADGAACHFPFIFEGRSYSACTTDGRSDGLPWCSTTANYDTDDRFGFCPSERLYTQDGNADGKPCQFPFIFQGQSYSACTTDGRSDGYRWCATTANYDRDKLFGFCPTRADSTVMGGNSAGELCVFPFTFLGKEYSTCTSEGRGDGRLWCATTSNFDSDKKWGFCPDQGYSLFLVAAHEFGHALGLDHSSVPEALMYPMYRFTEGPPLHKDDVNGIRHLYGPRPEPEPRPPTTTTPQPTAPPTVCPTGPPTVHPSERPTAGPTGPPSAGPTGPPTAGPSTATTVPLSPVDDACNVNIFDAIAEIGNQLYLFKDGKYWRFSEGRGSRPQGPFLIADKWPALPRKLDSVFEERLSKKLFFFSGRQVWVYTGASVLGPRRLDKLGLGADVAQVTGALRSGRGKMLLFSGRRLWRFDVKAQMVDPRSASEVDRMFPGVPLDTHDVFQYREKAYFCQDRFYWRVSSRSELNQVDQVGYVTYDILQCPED
# [4] = system: Plasma; experiment: Metabolic stability in human plasma at 60 Mbq up to 2 hrs by UPLC analysis; type: ADME, cell-free
# Method in brief: (§2)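 About 60 MBq formulated 18F-tracer (5% ethanol in PBS) added to ~0.5 mL plasma, split into six aliquots. Zero-time sample quenched immediately with methanol; others incubated at 37 °C with shaking and quenched with ice-cold methanol at 5, 30, 60, 90, 120 min. Proteins removed by centrifugation at 10000g, 10 min; supernatants analysed by UPLC.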
# [5] = Drug excretion in C57BL/6 mouse urine at 650 MBq/mL after 15 to 60 mins by UPLC analysis; type: ADME, tissue-based; conditions: in the assay text read “after 60 mins” for “after 15 to 60 mins”, read-out: Drug excretion
# Method in brief: (§3)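 C57BL/6 mice given 150 μL of 650 MBq/mL (17.5 mCi/mL) 18F-labelled tracer each; killed by decapitation at 15, 30 and 60 min post-injection. Blood and urine collected, proteins precipitated with twice the volume of ice-cold acetonitrile, centrifuged; supernatants analysed by radio-UPLC for intact tracer versus metabolites.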
# [6] = system: Bone; experiment: Drug uptake in C57BL/6 mouse bone at 5.3 MBq, iv by PET/CT imaging; type: ADME, organism-based, Bone element; conditions: in vivo
# Method in brief: (§4)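 Single C57BL/6 mouse, 5.3 MBq 18F-tracer via tail vein, isoflurane 2−3% in oxygen/air, body kept at 37 °C. Small-animal PET/CT, two-bed static acquisition: anterior 8−22 min, posterior 23−38 min post-injection; images averaged 8−38 min.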
# [7] = Drug uptake in C57BL/6 mouse urinary bladder at 5.3 MBq, iv by PET/CT imaging; type: ADME, organism-based; conditions: in vivo; method in brief: as §4
# [8] = system: Blood; experiment: Drug metabolism in C57BL/6 mouse blood assessed as compound remaining at 650 MBq/mL after 15 to 60 mins by UPLC analysis; type: ADME, tissue-based; method in brief: as §3
# [9] = system: Plasma; experiment: Metabolic stability in rat plasma at 60 Mbq up to 2 hrs by UPLC analysis; type: ADME, cell-free; method in brief: as §2
# Chain of 72 kDa type IV collagenase (P08253 whole entry): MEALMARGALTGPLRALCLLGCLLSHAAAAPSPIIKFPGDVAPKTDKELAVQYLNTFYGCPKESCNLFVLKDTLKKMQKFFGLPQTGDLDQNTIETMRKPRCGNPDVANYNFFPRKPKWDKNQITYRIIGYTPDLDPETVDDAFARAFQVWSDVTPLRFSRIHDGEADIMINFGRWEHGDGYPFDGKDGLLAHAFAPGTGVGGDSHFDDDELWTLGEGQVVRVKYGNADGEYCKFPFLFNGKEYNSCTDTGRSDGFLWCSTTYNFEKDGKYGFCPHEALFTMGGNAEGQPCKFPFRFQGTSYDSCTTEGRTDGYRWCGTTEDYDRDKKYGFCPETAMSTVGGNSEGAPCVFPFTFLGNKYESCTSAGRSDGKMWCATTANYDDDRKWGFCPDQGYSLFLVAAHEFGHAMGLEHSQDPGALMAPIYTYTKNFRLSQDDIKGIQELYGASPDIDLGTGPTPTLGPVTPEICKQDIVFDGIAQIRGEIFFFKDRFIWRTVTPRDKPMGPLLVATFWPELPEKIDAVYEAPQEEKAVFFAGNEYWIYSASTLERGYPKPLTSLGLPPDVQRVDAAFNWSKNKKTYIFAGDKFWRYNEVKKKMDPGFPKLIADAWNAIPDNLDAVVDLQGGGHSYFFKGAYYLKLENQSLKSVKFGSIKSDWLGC
IC50 [1],IC50 [3],Structure (SMILES),further results
0.9 nM,1 nM,O=C(Nc1ccc(S(=O)(=O)N[C@H](Cc2c[nH]c3ccccc23)C(=O)O)cc1)c1ccc(Br)cc1,IC50 [2]: > 1000 nM
4.8 nM,28 nM,COc1ccc(-c2ccc(S(=O)(=O)N[C@H](Cc3c[nH]c4ccccc34)C(=O)O)cc2)cc1,–
4.8 nM,21 nM,O=C(Nc1ccc(S(=O)(=O)N[C@H](Cc2c[nH]c3ccccc23)C(=O)O)cc1)c1ccc(OC(F)(F)F)cc1,–
1.8 nM,7 nM,O=C(Nc1ccc(S(=O)(=O)N[C@H](Cc2c[nH]c3ccccc23)C(=O)O)cc1)c1ccc(F)cc1,IC50 [2]: > 1000 nM
< 1 nM,1.1 nM,O=C(Nc1ccc(S(=O)(=O)N[C@H](Cc2c[nH]c3ccccc23)C(=O)O)cc1)c1ccc(I)cc1,–
< 1 nM,11 nM,COc1ccc(C(=O)Nc2ccc(S(=O)(=O)N[C@H](Cc3c[nH]c4ccccc34)C(=O)O)cc2)cc1,–
< 1 nM,97 nM,CC(C)Oc1ccc(C(=O)Nc2ccc(S(=O)(=O)N[C@H](Cc3c[nH]c4ccccc34)C(=O)O)cc2)cc1,–
< 1 nM,460 nM,CC(C)COc1ccc(C(=O)Nc2ccc(S(=O)(=O)N[C@H](Cc3c[nH]c4ccccc34)C(=O)O)cc2)cc1,–
14 nM,78 nM,O=C(Nc1ccc(S(=O)(=O)N[C@H](Cc2c[nH]c3ccccc23)C(=O)O)cc1)c1ccnc(F)c1,–
7 nM,17 nM,O=C(Nc1ccc(S(=O)(=O)N[C@H](Cc2c[nH]c3ccccc23)C(=O)O)cc1)c1ccc(F)nc1,IC50 [2]: > 1000 nM
141 nM,> 1000 nM,O=C(Nc1ccc(S(=O)(=O)N[C@H](Cc2c[nH]c3ccccc23)C(=O)O)cc1)c1cccnc1F,–
5.2 nM,38 nM,O=C(Nc1ccc(S(=O)(=O)N[C@H](Cc2c[nH]c3ccccc23)C(=O)O)cc1)c1cc(F)ccn1,–
5.8 nM,230 nM,O=C(O)[C@@H](Cc1c[nH]c2ccccc12)NS(=O)(=O)c1ccc(-c2ccc(Cl)cc2)cc1,–
3.6 nM,100 nM,COc1ccc(Oc2ccc(S(=O)(=O)N[C@H](Cc3c[nH]c4ccccc34)C(=O)O)cc2)cc1,–
–,–,O=C(Nc1ccc(S(=O)(=O)N[C@H](Cc2c[nH]c3ccccc23)C(=O)O)cc1)c1ccc([18F])cc1,Stability [4]: Stable; dose excreted [5]: 85%; Drug uptake [6]: Not Active; Drug uptake [7]: Active; Drug metabolism [8]: Not Active; Stability [9]: Stable
